Experimental data as given in PMC9064382 (RSC Advances, 2019).

Experiments:
Format in all cases: in vitro ADME
hOATP1B3 = biological target: T1, hOATP1B3 (Homo sapiens, UniProt Q9NPD5)
T1 sequence (Q9NPD5 1-702): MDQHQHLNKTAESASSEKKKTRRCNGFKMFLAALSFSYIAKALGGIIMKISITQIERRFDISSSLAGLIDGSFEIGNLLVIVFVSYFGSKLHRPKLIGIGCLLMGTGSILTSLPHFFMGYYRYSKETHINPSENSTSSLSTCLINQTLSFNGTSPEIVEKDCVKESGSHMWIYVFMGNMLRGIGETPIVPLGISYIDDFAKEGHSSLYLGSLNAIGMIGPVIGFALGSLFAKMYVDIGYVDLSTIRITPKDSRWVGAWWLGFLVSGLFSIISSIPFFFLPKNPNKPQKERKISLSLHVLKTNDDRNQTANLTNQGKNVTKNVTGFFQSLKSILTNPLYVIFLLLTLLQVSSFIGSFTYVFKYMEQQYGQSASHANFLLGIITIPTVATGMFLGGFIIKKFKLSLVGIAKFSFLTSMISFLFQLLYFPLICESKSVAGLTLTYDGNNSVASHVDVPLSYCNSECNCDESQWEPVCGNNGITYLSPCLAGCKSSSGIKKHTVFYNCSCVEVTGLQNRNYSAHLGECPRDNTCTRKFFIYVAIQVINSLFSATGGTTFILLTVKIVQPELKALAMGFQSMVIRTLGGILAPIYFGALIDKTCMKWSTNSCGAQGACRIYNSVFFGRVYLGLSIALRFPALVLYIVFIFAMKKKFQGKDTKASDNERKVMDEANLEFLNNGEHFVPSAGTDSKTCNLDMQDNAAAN

hOCT1 = biological target: T2, hOCT1 (Homo sapiens, UniProt O15245); assay: Inhibition of 14C-TEA uptake in hOCT1-transfected cells by liquorice ingredients; conditions: read-out: IC50 on hOCT1; 14C-TEA probe, 5 min
T2 sequence (O15245 1-554): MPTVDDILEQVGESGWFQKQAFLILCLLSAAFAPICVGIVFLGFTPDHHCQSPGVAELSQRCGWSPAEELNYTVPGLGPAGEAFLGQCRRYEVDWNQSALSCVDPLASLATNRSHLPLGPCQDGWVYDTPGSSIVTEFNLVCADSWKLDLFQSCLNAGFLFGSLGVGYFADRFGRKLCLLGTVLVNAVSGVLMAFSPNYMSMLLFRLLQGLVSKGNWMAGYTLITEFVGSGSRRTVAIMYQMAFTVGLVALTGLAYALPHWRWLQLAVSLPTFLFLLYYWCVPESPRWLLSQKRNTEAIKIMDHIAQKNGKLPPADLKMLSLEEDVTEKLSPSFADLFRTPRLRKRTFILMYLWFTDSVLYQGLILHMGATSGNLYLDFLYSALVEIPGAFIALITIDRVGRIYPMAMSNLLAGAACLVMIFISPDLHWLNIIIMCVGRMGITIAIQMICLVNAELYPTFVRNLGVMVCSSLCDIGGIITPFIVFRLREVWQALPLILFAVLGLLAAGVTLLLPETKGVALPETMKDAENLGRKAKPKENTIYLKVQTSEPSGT
Method in brief: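 Transfected and mock cells were seeded at 2 × 10^5/well and grown 48 h. They were then exposed at 37 °C to test compound at 1, 3, 10, 30 and 100 μmol L−1 (DMSO <0.2%) with either 5 μmol L−1 14C-PAH for 2 min (hOAT1) or 5 μmol L−1 14C-TEA for 5 min (hOCT1). Uptake was stopped with cold DPBS and three rinses, cells lysed in 0.1 mol L−1 NaOH, counted by liquid scintillation (dpm), and IC50 calculated.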

hOCT2 = biological target: T3, hOCT2 (Homo sapiens, UniProt O15244); assay: Inhibition of 14C-TEA uptake in hOCT2-transfected cells by liquorice ingredients; conditions: 5 min
T3 sequence (O15244 1-555): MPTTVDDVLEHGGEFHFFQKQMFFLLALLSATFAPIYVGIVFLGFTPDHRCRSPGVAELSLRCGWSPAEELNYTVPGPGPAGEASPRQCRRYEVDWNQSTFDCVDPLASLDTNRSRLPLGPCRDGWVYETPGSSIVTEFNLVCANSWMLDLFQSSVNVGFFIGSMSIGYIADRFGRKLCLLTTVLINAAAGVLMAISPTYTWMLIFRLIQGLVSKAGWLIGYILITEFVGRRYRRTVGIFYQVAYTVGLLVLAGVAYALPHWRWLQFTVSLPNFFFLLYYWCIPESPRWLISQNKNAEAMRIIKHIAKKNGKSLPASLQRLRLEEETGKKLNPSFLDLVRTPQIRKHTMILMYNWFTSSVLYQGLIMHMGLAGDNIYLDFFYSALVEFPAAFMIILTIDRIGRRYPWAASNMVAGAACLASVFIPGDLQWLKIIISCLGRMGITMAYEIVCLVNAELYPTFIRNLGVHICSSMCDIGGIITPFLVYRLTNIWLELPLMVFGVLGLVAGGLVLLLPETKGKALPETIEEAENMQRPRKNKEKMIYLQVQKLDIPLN

IC50 (hOATP1B3; read-out: IC50 on hOATP1B3, 3H-ES probe, 2 min): 1.91 µM
inhibition of hOATP1B3 (hOATP1B3; screening at 100 μm): strong inhibitors
IC50 (hOCT1): 14 µM
inhibitory rate on hOCT2 (hOCT2; 100 μm, 5 μmol L^−1 14C-TEA): 91.76%
IC50 (hOCT2; read-out: IC50 on hOCT2, 14C-TEA probe): 6.61 µM
SMILES: C=CC(C)(C)c1cc(/C=C/C(=O)c2ccc(O)cc2)c(OC)cc1O [licochalcone A]
